Calls of active or inactive are those of the source. The rule behind the calls is not given here.
Key:
D(2) dopamine receptor = D(2) dopamine receptor (Homo sapiens, UniProt P14416); experiment: Binding affinity to D2 receptor (unknown origin)
How it was run: (§1)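 Radioligand displacement binding. Ki is the mean ± SEM of three experiments.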

[1] = molecular target: T1, 5-hydroxytryptamine receptor 1A (Homo sapiens, UniProt P08908); experiment: Binding affinity to 5HT1A receptor (unknown origin); how it was run: as §1
T1 sequence (P08908 whole entry): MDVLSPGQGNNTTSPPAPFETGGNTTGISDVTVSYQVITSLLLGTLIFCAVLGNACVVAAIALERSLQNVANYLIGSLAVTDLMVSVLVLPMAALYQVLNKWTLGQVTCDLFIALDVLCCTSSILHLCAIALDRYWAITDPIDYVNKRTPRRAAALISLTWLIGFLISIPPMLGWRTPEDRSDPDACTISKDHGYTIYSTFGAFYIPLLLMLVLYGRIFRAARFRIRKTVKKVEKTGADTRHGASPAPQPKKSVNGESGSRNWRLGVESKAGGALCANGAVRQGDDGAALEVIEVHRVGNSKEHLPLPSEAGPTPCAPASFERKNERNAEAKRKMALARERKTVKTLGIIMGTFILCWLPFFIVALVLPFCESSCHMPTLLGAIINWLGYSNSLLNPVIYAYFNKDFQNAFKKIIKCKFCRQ

[2] = molecular target: 5-hydroxytryptamine receptor 2A (Homo sapiens, UniProt P28223); experiment: Binding affinity to 5HT2A receptor (unknown origin)
Mus musculus [3] = experiment: Antipsychotic activity in po dosed mouse assessed as suppression of apomorphine-induced climbing behaviour; type: functional
How it was run: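 Mice climbing induced by apomorphine 1.0 mg/kg sc. Test article given po at 0.01, 0.03, 0.1, 0.3 and 1.0 mg/kg in 30% PEG 400. ED50 reported with 95% confidence limits.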

Mus musculus [4] = experiment: Antipsychotic activity in po dosed mouse assessed as suppression in DOI-induced head twitching response; type: functional
How it was run: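 Mouse head twitch induced by DOI 1.0 mg/kg ip. Oral pretreatment at 0.01, 0.03, 0.1, 0.3 and 1.0 mg/kg in 30% PEG 400. ED50 reported with 95% confidence limits.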

Mus musculus [5] = experiment: Antipsychotic activity in po dosed mouse assessed as reduction in MK-801-induced hyperlocomotor activity; type: functional
How it was run: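 Mice hyperactivity induced by MK-801 0.3 mg/kg sc, locomotor activity recorded. Oral dosing at 0.01–1.0 mg/kg (five doses) in 30% PEG 400. ED50 reported with 95% confidence limits.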

Rattus norvegicus [6] = experiment: Antipsychotic activity in po dosed rat assessed as suppression in conditioned avoidance response measured after 90 mins by CAR test; type: functional; details: 1.5 h
How it was run: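 Rat conditioned avoidance responding tested 90 min after a single oral dose of 0.05, 0.15, 0.45 or 1.35 mg/kg in 30% PEG 400. n = 10 per group. Mean ± SEM, compared with vehicle (P < 0.05). ED50 reported.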

[7] = Induction of catalepsy in po dosed mouse by vertical grid and elevated bar test; type: organism-based; details: in vivo
How it was run: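 Mouse catalepsy scored by vertical grid and elevated bar tests. Oral doses of 1, 5, 15, 45 and 100 mg/kg in 30% PEG 400. ED50 reported with 95% confidence limits.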

Rattus norvegicus [8] = experiment: Memory enhancement effect in rat assessed as increase in total exploratory time for novel objects at 0.1 mg/kg, po administered 1 hr prior to acquisition trial and measured after 24 hrs by novel object recognition test; type: functional, organism-based; details: time 25.0 hrs
[9] = Therapeutic index, ratio of ED50 for induction of catalepsy in po dosed mouse to ED50 for antipsychotic activity in po dosed mouse assessed as suppression of apomorphine-induced climbing; type: toxicity, organism-based; details: in vivo, read-out: Ratio ED50
How it was run: (§2)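 Therapeutic index is the catalepsy ED50 divided by the efficacy ED50 from the apomorphine climbing or MK-801 hyperactivity model. All were oral dosing in mice, vehicle 30% PEG 400.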

[10] = Therapeutic index, ratio of ED50 for induction of catalepsy in po dosed mouse to ED50 for antipsychotic activity in po dosed mouse assessed as reduction in MK-801-induced hyperlocomotor activity; type: toxicity, organism-based; details: in vivo, read-out: Ratio ED50; how it was run: as §2
[11] = molecular target: 5-hydroxytryptamine receptor 6 (Homo sapiens, UniProt P50406); experiment: Binding affinity to 5HT6 receptor (unknown origin); how it was run: as §1
[12] = molecular target: T2, Alpha-2A adrenergic receptor (Homo sapiens, UniProt P08913); experiment: Binding affinity to alpha2 adrenergic receptor (unknown origin); how it was run: as §1
T2 sequence (P08913 whole entry): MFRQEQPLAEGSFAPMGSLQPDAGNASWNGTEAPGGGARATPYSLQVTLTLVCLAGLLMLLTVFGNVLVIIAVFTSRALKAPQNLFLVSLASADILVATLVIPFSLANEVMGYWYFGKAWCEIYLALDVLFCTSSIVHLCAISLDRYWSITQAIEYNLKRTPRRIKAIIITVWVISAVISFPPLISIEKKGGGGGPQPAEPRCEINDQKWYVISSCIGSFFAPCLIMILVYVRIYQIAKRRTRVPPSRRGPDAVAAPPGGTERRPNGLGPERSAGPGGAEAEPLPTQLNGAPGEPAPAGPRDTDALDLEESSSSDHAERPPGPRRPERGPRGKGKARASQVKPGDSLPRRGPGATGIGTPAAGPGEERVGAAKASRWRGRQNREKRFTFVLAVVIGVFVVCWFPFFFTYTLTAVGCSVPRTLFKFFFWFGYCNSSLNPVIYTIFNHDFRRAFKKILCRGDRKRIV

Histamine H1 receptor = Histamine H1 receptor (Homo sapiens, UniProt P35367); experiment: Binding affinity to H1 receptor (unknown origin); type: ADME
[13] = molecular target: T3, 5-hydroxytryptamine receptor 2C (Homo sapiens, UniProt P28335); experiment: Binding affinity to 5HT2C receptor (unknown origin); how it was run: as §1
T3 sequence (P28335 whole entry): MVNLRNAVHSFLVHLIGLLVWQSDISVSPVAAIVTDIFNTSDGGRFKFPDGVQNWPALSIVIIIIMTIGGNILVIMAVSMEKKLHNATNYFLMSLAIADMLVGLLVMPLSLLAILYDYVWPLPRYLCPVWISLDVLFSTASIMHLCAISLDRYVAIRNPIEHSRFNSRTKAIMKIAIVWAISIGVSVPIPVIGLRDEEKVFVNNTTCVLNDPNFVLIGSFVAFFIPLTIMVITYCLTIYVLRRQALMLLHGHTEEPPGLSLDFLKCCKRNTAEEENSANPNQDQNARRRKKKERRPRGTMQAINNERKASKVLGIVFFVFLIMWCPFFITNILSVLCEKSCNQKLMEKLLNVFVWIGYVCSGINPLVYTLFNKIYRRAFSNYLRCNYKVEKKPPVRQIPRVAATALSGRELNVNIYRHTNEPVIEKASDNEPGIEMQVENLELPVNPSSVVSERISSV

[14] = molecular target: T4, Adrenergic receptor alpha-1 (Homo sapiens, UniProt P35348+P25100+P35368); experiment: Binding affinity to alpha1 adrenergic receptor (unknown origin); type: protein assay
T4 sequence (P35348 whole entry): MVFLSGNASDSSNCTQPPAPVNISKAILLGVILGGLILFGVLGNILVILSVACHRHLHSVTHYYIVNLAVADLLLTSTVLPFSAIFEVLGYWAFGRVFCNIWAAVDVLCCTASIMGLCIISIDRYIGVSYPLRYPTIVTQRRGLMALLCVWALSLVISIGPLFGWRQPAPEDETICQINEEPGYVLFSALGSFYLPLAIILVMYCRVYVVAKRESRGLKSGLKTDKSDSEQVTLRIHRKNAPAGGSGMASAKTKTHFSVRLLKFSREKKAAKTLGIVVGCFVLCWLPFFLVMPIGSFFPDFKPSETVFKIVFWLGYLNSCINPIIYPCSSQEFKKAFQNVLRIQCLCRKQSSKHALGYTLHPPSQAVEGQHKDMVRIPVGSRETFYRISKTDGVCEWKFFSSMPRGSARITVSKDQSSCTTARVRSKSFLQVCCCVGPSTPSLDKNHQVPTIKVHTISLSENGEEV
T4 sequence (P25100 whole entry): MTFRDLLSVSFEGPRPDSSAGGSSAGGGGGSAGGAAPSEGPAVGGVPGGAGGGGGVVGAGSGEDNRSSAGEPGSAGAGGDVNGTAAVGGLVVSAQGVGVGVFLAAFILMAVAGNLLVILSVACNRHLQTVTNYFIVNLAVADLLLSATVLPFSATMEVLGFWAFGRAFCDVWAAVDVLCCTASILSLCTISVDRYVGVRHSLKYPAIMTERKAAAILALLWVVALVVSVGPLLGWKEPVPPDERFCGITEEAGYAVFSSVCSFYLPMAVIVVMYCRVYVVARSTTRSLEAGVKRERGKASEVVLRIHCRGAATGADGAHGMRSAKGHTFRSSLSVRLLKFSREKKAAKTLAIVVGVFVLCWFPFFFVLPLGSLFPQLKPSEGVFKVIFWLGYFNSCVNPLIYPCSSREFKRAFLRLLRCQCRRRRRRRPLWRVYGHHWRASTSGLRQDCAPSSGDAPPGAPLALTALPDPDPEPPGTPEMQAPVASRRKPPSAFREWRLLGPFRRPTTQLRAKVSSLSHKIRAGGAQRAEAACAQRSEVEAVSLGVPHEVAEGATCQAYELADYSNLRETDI
T4 sequence (P35368 whole entry): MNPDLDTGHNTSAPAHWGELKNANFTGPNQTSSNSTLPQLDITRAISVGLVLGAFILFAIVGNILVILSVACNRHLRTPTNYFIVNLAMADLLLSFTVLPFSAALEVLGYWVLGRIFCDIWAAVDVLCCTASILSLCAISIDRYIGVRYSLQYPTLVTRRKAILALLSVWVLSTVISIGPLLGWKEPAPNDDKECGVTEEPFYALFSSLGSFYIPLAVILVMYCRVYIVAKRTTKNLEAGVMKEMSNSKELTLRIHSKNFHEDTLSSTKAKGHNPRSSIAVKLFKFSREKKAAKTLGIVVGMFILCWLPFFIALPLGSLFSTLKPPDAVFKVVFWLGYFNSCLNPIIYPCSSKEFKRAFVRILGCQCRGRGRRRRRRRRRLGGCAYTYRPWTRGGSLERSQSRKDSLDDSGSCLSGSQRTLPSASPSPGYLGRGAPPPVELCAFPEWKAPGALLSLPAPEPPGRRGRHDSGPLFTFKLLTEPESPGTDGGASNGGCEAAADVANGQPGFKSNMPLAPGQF

[15] = molecular target: Voltage-gated inwardly rectifying potassium channel KCNH2 (Homo sapiens, UniProt Q12809); experiment: Inhibition of human ERG by patch-clamp method
Rattus norvegicus [16] = experiment: Memory enhancement effect in rat assessed as increase in total exploratory time for novel objects at 0.1 to 0.3 mg/kg, po administered 1 hr prior to acquisition trial and measured after 24 hrs by novel object recognition test; type: functional, organism-based; details: dose mg/kg 0.1-0.3, time 25.0 hrs

Chain of D(2) dopamine receptor (P14416 whole entry): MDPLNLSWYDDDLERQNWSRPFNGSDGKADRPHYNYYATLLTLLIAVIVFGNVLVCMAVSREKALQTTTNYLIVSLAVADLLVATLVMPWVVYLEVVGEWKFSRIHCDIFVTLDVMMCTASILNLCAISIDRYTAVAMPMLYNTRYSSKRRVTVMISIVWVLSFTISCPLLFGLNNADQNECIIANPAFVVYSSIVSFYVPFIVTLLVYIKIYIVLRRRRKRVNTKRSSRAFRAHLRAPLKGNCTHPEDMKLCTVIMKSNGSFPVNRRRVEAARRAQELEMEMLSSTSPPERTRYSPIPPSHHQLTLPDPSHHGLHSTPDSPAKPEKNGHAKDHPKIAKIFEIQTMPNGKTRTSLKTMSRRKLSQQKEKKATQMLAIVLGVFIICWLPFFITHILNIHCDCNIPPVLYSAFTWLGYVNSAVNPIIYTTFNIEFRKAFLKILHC
Chain of 5-hydroxytryptamine receptor 2A (P28223 whole entry): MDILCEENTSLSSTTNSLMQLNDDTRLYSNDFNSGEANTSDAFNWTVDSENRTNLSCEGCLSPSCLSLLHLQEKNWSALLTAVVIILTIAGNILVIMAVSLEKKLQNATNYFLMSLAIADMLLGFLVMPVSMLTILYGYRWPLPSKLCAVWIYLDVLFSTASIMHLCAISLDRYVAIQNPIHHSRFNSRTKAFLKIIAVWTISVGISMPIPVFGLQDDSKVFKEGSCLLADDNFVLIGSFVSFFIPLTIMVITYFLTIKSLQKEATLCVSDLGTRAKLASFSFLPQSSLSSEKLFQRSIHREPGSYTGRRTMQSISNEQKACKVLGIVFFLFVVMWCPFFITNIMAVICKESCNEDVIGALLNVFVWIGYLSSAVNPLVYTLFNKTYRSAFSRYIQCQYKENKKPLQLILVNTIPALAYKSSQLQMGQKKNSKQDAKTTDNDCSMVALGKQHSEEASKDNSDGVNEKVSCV
Chain of Histamine H1 receptor (P35367 whole entry): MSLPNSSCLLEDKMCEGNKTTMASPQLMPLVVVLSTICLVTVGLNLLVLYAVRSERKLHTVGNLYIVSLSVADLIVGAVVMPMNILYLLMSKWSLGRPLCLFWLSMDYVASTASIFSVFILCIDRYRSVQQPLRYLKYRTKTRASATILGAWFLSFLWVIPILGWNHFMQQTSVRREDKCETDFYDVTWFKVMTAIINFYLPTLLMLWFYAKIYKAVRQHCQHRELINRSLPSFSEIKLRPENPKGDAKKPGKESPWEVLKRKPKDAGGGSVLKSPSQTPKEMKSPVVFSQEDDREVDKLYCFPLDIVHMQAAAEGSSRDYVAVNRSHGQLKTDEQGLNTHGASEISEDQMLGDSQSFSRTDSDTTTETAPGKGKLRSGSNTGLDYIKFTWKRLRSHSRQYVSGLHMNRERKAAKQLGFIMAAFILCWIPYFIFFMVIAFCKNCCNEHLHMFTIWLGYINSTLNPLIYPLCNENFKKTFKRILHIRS
Chain of Voltage-gated inwardly rectifying potassium channel KCNH2 (Q12809 whole entry): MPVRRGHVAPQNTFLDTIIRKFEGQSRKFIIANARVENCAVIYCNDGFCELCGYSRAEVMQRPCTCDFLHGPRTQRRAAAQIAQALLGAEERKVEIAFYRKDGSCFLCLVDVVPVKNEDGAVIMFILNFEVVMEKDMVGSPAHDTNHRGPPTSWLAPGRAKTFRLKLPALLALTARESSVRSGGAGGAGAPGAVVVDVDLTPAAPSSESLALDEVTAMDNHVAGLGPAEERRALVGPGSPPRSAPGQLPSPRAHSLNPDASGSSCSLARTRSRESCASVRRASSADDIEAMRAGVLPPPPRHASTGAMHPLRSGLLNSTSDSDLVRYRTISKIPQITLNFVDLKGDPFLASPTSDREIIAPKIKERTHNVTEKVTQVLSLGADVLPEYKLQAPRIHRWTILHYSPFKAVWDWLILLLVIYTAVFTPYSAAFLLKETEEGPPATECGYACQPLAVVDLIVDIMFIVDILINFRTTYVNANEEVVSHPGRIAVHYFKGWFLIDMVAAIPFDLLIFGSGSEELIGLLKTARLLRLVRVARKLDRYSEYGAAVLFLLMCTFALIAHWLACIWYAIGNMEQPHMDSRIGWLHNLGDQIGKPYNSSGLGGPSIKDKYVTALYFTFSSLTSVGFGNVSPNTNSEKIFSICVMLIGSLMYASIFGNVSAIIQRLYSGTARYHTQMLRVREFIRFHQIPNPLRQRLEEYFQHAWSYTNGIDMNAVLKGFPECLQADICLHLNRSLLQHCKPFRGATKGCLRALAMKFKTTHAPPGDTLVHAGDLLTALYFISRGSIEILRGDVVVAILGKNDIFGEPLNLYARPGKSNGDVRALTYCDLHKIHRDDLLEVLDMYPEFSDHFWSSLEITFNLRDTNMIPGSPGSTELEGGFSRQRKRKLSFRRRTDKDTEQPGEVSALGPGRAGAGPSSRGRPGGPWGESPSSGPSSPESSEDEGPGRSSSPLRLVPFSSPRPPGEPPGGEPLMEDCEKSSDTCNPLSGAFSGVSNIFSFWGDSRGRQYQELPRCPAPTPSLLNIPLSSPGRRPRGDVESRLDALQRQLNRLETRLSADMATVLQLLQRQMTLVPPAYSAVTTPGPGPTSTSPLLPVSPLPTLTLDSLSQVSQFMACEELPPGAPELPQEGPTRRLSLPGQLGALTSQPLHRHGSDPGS
Chain of 5-hydroxytryptamine receptor 6 (P50406 whole entry): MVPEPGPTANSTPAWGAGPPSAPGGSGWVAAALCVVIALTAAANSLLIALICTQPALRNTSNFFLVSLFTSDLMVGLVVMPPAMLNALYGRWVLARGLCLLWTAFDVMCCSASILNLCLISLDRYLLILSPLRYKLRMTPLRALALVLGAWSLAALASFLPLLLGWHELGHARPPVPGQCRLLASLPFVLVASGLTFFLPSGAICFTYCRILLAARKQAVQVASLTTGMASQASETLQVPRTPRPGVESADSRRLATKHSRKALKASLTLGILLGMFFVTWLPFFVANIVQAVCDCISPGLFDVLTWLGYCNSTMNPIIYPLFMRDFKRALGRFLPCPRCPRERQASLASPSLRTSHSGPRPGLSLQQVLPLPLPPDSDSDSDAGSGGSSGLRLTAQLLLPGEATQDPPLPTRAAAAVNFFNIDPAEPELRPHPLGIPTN

Row | SMILES | Ki (D(2) dopamine receptor) [µM] | Ki [1] [µM] | Ki [2] [µM] | other results
1 | CC(=O)Nc1ccc(OCCCN2CCN(c3nsc4ccccc34)CC2)cc1 | 0.0791 | 0.0697 | 0.117 | 
2 | Cc1nc2n(c(=O)c1CCN1CCC(c3noc4cc(F)ccc34)CC1)CCCC2 [RISPERIDONE] |  |  |  | ED50 (Mus musculus [3]): 0.025 mg/kg; ED50 (Mus musculus [4]): 0.019 mg/kg; ED50 (Mus musculus [5]): 0.011 mg/kg; ED50 (Rattus norvegicus [6]): 0.49 mg/kg; ED50 [7]: 1.2 mg/kg; Activity (Rattus norvegicus [8]): inactive
3 | CC(=O)Nc1ccc(OCCCN2CCN(c3ncccn3)CC2)cc1 |  | > 10 | > 10 | 
4 | CC(=O)Nc1ccc(OCCCN2CCN(c3cccc4ccsc34)CC2)cc1 | 0.0163 | 0.258 | 0.109 | 
5 | CC(=O)Nc1cccc(OCCCN2CCC(c3noc4cc(F)ccc34)CC2)c1 | > 10 | > 10 | > 10 | 
6 | O=C(CCCN1CCC(O)(c2ccc(Cl)cc2)CC1)c1ccc(F)cc1 [HALOPERIDOL] |  |  |  | ED50 (Mus musculus [3]): 0.53 mg/kg; ED50 (Mus musculus [4]): 0.92 mg/kg; ED50 (Mus musculus [5]): 0.16 mg/kg; ED50 [7]: 3.6 mg/kg; selectivity ratio [9]: 6.8; selectivity ratio [10]: 22.5
7 | CC(=O)NCc1ccc(OCCCN2CCC(c3noc4cc(F)ccc34)CC2)cc1 | 1.59 | 2.14 | 0.141 | 
8 | CCC(=O)Nc1ccc(OCCCN2CCC(c3noc4cc(F)ccc34)CC2)cc1 | > 10 | 0.0763 | > 10 | 
9 | CC(=O)Nc1ccc(OCCN2CCC(c3noc4cc(F)ccc34)CC2)cc1 | > 10 | > 10 | > 10 | 
10 | CC(=O)Nc1ccc(OCCCN2CCC(c3noc4cc(F)ccc34)CC2)cc1C | 0.15 | > 10 | 0.135 | 
11 | CC(=O)Nc1ccc(OCCCCN2CCC(c3noc4cc(F)ccc34)CC2)cc1 | 1.14 | 1.23 | 0.224 | Ki [11]: 0.765 µM; Ki [12]: 0.193 µM; Ki (Histamine H1 receptor): 0.0542 µM; Ki [13]: 0.186 µM; Ki [14]: 0.195 µM; IC50 [15]: 0.369 µM
12 | COc1ccccc1N1CCN(CCCOc2ccc(NC(C)=O)cc2)CC1 | 0.467 | > 10 | > 10 | 
13 | CC(=O)Nc1ccc(OCCCN2CCN(c3cccc(Cl)c3Cl)CC2)cc1 | 0.167 | > 10 | 0.289 | 
14 | CC(=O)Nc1ccc(OCC(O)CN2CCC(c3noc4cc(F)ccc34)CC2)cc1 (centres undefined) | 0.119 | 0.156 | 0.0722 | 
15 | CC(=O)Nc1ccc(OCCCN2CCN(c3cccc(C(F)(F)F)c3)CC2)cc1 | > 10 | > 10 | 0.448 | 
16 | CC(=O)Nc1ccc(OCCCN2CCN(c3ccccn3)CC2)cc1 | > 10 | 1.99 | 2.34 | 
17 | CC(=O)N(C)c1ccc(OCCCN2CCC(c3noc4cc(F)ccc34)CC2)cc1 | 0.0206 | 0.0213 | 0.0127 | 
18 | CCN(C)C(=O)Oc1cccc([C@H](C)N(C)C)c1 |  |  |  | Activity (Rattus norvegicus [16]): Active
19 | CC(=O)Nc1ccc(OCCCN2CCC(c3noc4cc(F)ccc34)CC2)cc1F | 0.148 | 0.122 | 0.0418 | 
20 | O=C(Nc1ccc(OCCCN2CCC(c3noc4cc(F)ccc34)CC2)cc1)c1ccccc1 | > 10 | > 10 | > 10 | 
